ChEMBL document CHEMBL4219127, “Structural design, synthesis and substituent effect of hydrazone-N-acylhydrazones reveal potent immunomodulatory agents” (Bioorg Med Chem, 2018)
pIC50: −log10 of the molar value. Calls of active or inactive are those of the source. The rule behind the calls is not given here.

Tests used:
[1] = Cytotoxicity against BALB/c mouse J774 cells assessed as reduction in cell viability after 72 hrs by alamarBlue assay; format: cell-based
Summary of the method: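 J774 murine macrophages, 1×10^4 cells/well in DMEM + 10% FBS, pre-incubated 24 h at 37°C, 5% CO2; compounds 100–0.41 μM in triplicate for 72 h. AlamarBlue added for 4 h, absorbance at 570 and 600 nm; gentian violet positive control. CC50 from three independent experiments.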

[2] = system: J774; test: Antiinflammatory activity in BALB/c mouse J774 cells assessed as inhibition of LPS/IFNgamma-induced nitric oxide production at 20 uM after 24 hrs by Griess method relative to control; format: functional; conditions: J774, 24 h
Summary of the method: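 J774 macrophages, 2×10^5 cells/well in DMEM + 10% FBS, allowed to settle 2 h at 37°C, 5% CO2; stimulated with LPS (E. coli 0111:B4, 500 ng/mL) plus IFNγ (5 ng/mL) with compound present (primary screen at 20 μM). Nitrite measured by Griess in supernatants at 24 h; % inhibition against stimulated untreated control.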

[3] = system: Splenocyte; test: Immunomodulatory activity in BALB/c mouse splenocytes assessed as inhibition of concanavalin A-induced lymphocyte proliferation by measuring [3H]-thymidine uptake after 48 to 72 hrs by scintillation counting analysis; format: functional, cell-based
Summary of the method: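 BALB/c splenocytes at 1×10^6 cells/well, in triplicate, stimulated with Con A (2 μg/mL) or anti-CD3/CD28 beads (1:1 bead:cell) with compound at 12–0.04 μM. After 48 h, 1 μCi 3H-thymidine added for a further 18 h; scintillation counting. Proliferation as % uptake versus untreated; dexamethasone control. IC50 from three independent experiments.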

[4] = system: Mus musculus; test: Antiinflammatory activity in carrageenan-induced BALB/c mouse peritonitis model assessed as reduction in number of neutrophils in peritoneal fluid at 80 mg/kg, ip pretreated for 1 hr followed by carrageenan challenge measured after 4 hrs by hematoxylin and eosin staining-based assay relative to control; format: functional
Summary of the method: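 Male BALB/c mice were dosed orally with compound (20 or 80 mg/kg) or vehicle; indomethacin 80 mg/kg was given ip. One hour later, carrageenan (250 µL of 1.0 mg/mL) was injected ip. Peritoneal lavage with 2 mL saline at 4 h. Total leukocytes counted in Neubauer chamber with Trypan blue; neutrophils by blinded 200-cell differential on H&E-stained cytospins.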

[5] = system: Splenocyte; test: Antiinflammatory activity in BALB/c mouse splenocytes assessed as inhibition of concanavalin A-induced IL-2 level at 1 uM after 48 hrs by ELISA; format: functional, cell-based
Summary of the method: (§1)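 Splenocytes from BALB/c mice at 5×10^6 cells/well in DMEM, stimulated with Con A 5 µg/mL, with compound at 10, 5 and 2.5 µM. Cell-free supernatants collected at 48 h and stored at -80 °C. IL-2, IL-4, IL-10, IL-17 and IFNγ measured by sandwich ELISA. Dexamethasone control at 10 µM (1.0 µM for IL-2). Mean±S.E.M. from one of two experiments.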

[6] = system: Splenocyte; test: Antiinflammatory activity in BALB/c mouse splenocytes assessed as inhibition of concanavalin A-induced IL-4 level at 10 uM after 48 hrs by ELISA; format: functional, cell-based; summary of the method: as §1
[7] = system: Splenocyte; test: Antiinflammatory activity in BALB/c mouse splenocytes assessed as inhibition of concanavalin A-induced IL-10 level at 10 uM after 48 hrs by ELISA; format: functional, cell-based; summary of the method: as §1
[8] = system: Splenocyte; test: Antiinflammatory activity in BALB/c mouse splenocytes assessed as inhibition of concanavalin A-induced IL-17A level at 10 uM after 48 hrs by ELISA; format: functional, cell-based; summary of the method: as §1
[9] = system: Splenocyte; test: Antiinflammatory activity in BALB/c mouse splenocytes assessed as inhibition of concanavalin A-induced IFN-gamma level at 10 uM after 48 hrs by ELISA; format: functional, cell-based; summary of the method: as §1

SMILES	CC50 at 72 h [1] [µM]	inhibition at 20 µM [2] [%]	pIC50 [3]	other results
CC(/C=N/Nc1ccc([N+](=O)[O-])cc1)=N\NC(=O)c1ccccc1F	> 100	5.3	< 4.92	
CC(/C=N/Nc1ccc([N+](=O)[O-])cc1)=N\NC(=O)c1ccc(C(F)(F)F)cc1	78.7	18.7	< 4.92	
CC(/C=N/Nc1ccc([N+](=O)[O-])cc1)=N\NC(=O)c1ccccc1	> 100	31.4	< 4.92	
CC(/C=N/Nc1ccc([N+](=O)[O-])cc1)=N\NC(=O)c1ccc(N)cc1	75	12.8	< 4.92	
CC(/C=N/Nc1ccc([N+](=O)[O-])cc1)=N\NC(=O)c1ccccc1I	40	56.8	5.53	
COc1ccc2c(c1)c(CC(=O)O)c(C)n2C(=O)c1ccc(Cl)cc1 [INDOMETHACIN]				inhibition in vivo at 80 mg/kg [4]: 35.9%
CC(/C=N/Nc1ccc([N+](=O)[O-])cc1)=N\NC(=O)c1ccc([N+](=O)[O-])cc1	> 100	39.1	6.01	
COc1ccc(C(=O)N/N=C(C)/C=N/Nc2ccc([N+](=O)[O-])cc2)cc1	> 100	7.5	< 4.92	
CC(/C=N/N(C)c1ccc([N+](=O)[O-])cc1)=N\NC(=O)c1ccccc1O	31.5	41	5.51	
CC(/C=N/Nc1ccc([N+](=O)[O-])cc1)=N\NC(=O)c1cccc(C)c1	> 100	9.3	< 4.92	
COc1cc(C(=O)N/N=C(C)/C=N/Nc2ccc([N+](=O)[O-])cc2)ccc1O	> 100	6.6	5.29	
CC(/C=N/N(C)c1ccc([N+](=O)[O-])cc1)=N\NC(=O)c1cc([N+](=O)[O-])cc([N+](=O)[O-])c1	39	51	5.95	
CC(/C=N/Nc1ccc([N+](=O)[O-])cc1)=N\NC(=O)c1ccccc1C	> 100	21.9	5.22	
CC(/C=N/Nc1ccc([N+](=O)[O-])cc1)=N\NC(=O)c1ccc(N(C)C)cc1	> 100	25.6	< 4.92	
CC(/C=N/Nc1ccc([N+](=O)[O-])cc1)=N\NC(=O)c1ccccc1O	29.5	59.7	5.79	
CC(/C=N/Nc1ccc([N+](=O)[O-])cc1)=N\NC(=O)c1ccc(Cl)cc1	63.9	23	5.38	
CC(/C=N/Nc1ccc([N+](=O)[O-])cc1)=N\NC(=O)c1ccc(C(C)(C)C)cc1	> 100	4.8	< 4.92	
CC(/C=N/Nc1ccc([N+](=O)[O-])cc1)=N\NC(=O)c1ccccc1Cl	> 100	39.4	< 4.92	
CC(/C=N/N(C)c1ccc([N+](=O)[O-])cc1)=N\NC(=O)c1ccc(N)cc1	51.7	3.6	< 4.92	
CC(/C=N/Nc1ccc([N+](=O)[O-])cc1)=N\NC(=O)c1ccccc1Oc1ccccc1	> 100	5.5	< 4.92	
CC(/C=N/Nc1ccc([N+](=O)[O-])cc1)=N\NC(=O)c1ccc(O)cc1	51	43.8	5.82	
C[C@@H]1C[C@H]2[C@@H]3CCC4=CC(=O)C=C[C@]4(C)[C@@]3(F)[C@@H](O)C[C@]2(C)[C@@]1(O)C(=O)CO [DEXAMETHASONE]	91.1	69.8	9.00	inhibition [5]: Active; inhibition [6]: Active; inhibition [7]: Active; inhibition [8]: Active; inhibition [9]: Active
CC(/C=N/Nc1ccc([N+](=O)[O-])cc1)=N\NC(=O)c1ccccc1Nc1ccccc1	> 100	14.1		
CC(/C=N/Nc1ccc([N+](=O)[O-])cc1)=N\NC(=O)c1ccc2c(c1)OCO2	> 100	23.2	< 4.92	
CC(/C=N/Nc1ccc([N+](=O)[O-])cc1)=N\NC(=O)c1ccccc1N	29.8	39.3	5.31	
CN(C)c1ccc(C(=C2C=CC(=[N+](C)C)C=C2)c2ccc(N(C)C)cc2)cc1 [GENTIAN VIOLET]	4.1			
